# Several values for one entry are separate records, joined by “and”; a condition that tells them apart may be missing. Equal values may be shown once.
# How the values were obtained:
# [1] = molecular target: T1, Id3 (Mus musculus, UniProt P41133); test: Circular dichroism; type: binding
# T1 sequence (P41133 1-119): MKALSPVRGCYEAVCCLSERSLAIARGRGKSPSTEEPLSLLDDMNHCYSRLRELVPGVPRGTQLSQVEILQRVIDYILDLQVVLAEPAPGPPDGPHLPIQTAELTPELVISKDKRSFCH
# [2] = tested on: Cyclin D1; test: Western blot for Cyclin D1 in HUVECs; type: cell-based, human; conditions: 0–40 μM, 24 h
# In short: (§1)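 HUVECs treated with 0–40 µM test compound for 24 h. Whole-cell lysates were immunoblotted for the target protein. Infrared band intensities were blank-subtracted and normalised to tubulin.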
# [3] = tested on: ID1 mRNA; test: qRT-PCR for ID1 in HCT116 cells; type: cell-based, human; conditions: HCT116, 40 μM, 24 hours
# In short: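 ID1 transcript measured by qRT-PCR after treatment, using validated QuantiTect primer sets with GAPDH as reference. Fold change was calculated by the delta-delta CT method.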
# [4] = 14-day toxicity study, i.p. dosing; type: in vivo, mouse; conditions: mice, 60 mg/kg i.p. bid, 14 days
# In short: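 Mice given the test compound or vehicle (70% DMSO in water) i.p. at 60 mg/kg twice daily for 14 consecutive days. They were sacrificed 24 h after the last dose for gross and complete necropsy and clinical pathology. Clinical chemistry covered BUN, creatinine, ALP, ALT, AST, GGT, bilirubin, total protein, albumin, globulin, phosphorus, glucose, cholesterol, calcium, sodium, potassium and chloride.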
# [5] = tested on: HUVECs; test: HUVEC scratch assay; type: cell-based, human; conditions: 0–40 μM, 24 h
# In short: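 HUVECs grown on 0.1% fibronectin-coated wells to confluence over 24 h. They were then serum-starved for 4 h in endothelial basal medium and scratched with a pipette tip to create a cell-free zone before exposure to the test compound.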
# [6] = Pharmacokinetics in serum after i.p. injection; type: in vivo, mouse; conditions: for mean maximum serum concentration: mice
# In short: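 Eight-week-old male BALB/c mice received a single i.p. dose of 30, 50 or 100 mg/kg in 70% DMSO, with another group given 100 mg/kg in 100% DMSO (n = 3 per group). Blood was drawn at 30 min, 1, 3, 6 and 24 h. […] was quantified by a validated LC-MS protocol.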
# [7] = tested on: choroidal neovascularization; test: Laser-induced choroidal neovascularization; type: in vivo, mouse
# In short: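 Female C57BL/6 mice aged 4–6 weeks had laser rupture of Bruch's membrane at three sites per eye. Test compounds (1 or 5 µg) or DMSO were given intravitreally. At day 14, choroidal flat mounts were stained with FITC-Griffonia simplicifolia lectin, and CNV area was measured by fluorescence image analysis by an observer masked to group.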
# [8] = molecular target: T2, NanoLuc luciferase ID1 fusion protein (Homo sapiens, UniProt P41134); test: NanoBRET target engagement assay in permeabilized 293T cells; type: binding; conditions: 2 μM AGX51 tracer, 0–60 μM competitor, 50 μg/mL digitonin
# T2 sequence (P41134 1-155): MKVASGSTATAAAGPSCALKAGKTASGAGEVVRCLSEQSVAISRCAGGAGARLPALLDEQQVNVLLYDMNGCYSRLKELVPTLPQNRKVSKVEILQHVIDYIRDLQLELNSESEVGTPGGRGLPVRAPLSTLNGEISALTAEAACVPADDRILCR
# In short: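 293T cells transfected with an N-terminal NanoLuc–ID1 fusion construct and plated 24 h later. Cells received 2 µM fluorescent tracer plus 0–60 µM competitor, then were permeabilised with digitonin (50 µg/mL). NanoBRET Nano-Glo substrate was added and the BRET ratio read, following the kit protocol for intracellular target engagement.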
# [9] = tested on: 4T1 cells; test: 4T1 cell-based IC50; conditions: Mus musculus, 4T1, 24 h
# In short: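 4T1 cells exposed to 0–20 µM test compound for 24 h. Whole-cell lysates were immunoblotted for Id1. Band intensities were read on 700/800 nm infrared channels, blank-subtracted and normalised to tubulin, and IC50 was taken from these blots.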
# [10] = tested on: HCT116 cells; test: HCT116 cell viability; type: cell-based, human
# In short: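 MTT viability: cells seeded at 5000/well and left overnight, then exposed to the test compound for 24 h. MTT (5 mg/mL) was added for 4 h, medium removed and formazan dissolved in DMSO. Absorbance was read at 570 nm.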
# [11] = molecular target: T3, E47-ID1 cellular complex (Homo sapiens, UniProt P41134); test: Immunoprecipitation of endogenous ID1 and E47 in HCT116 cells; type: cell-based; conditions: HCT116, 60 μM, 1 h
# T3 sequence (P41134 1-155): T2 sequence (P41134 1-155)
# In short: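 HCT116 cells were exposed for 1 h and lysed in NP40 or RIPA buffer with phosphatase/protease inhibitors, then cleared 15 min at 15,000 rpm, 4°C. Lysates were immunoprecipitated overnight at 4°C with anti-ID1 or anti-E2A plus protein G/A beads, washed four times and eluted in SDS sample buffer. SDS-PAGE/PVDF blots (5% milk in TBS-0.1% Tween20) were probed for ID1 (1:500) or E2A (1:1000), alongside whole-cell lysate blots.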
# [12] = tested on: HUVECs; test: HUVEC cell cycle analysis; type: cell-based, human; conditions: 20 μM, 24 h
# In short: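 Cells exposed to test compound or DMSO, then trypsinised, PBS-washed and fixed in 70% ethanol at −20°C. After centrifugation and PBS wash, cells were stained in PI/RNase buffer for 15 min at room temperature. DNA content was analysed by flow cytometry.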
# [13] = molecular target: T4, ID1 (Homo sapiens, UniProt P41134); test: Western blot for ID1 in HUVECs; type: cell-based; conditions: 0–40 μM, 24 h
# T4 sequence (P41134 1-155): T2 sequence (P41134 1-155)
# In short: as §1
# [14] = molecular target: T5, Id1 (Mus musculus, UniProt P20067); test: Circular dichroism; type: binding; conditions: AGX51 0–50 μM; AGXA 0–110 μM in DMSO
# T5 sequence (P20067 1-148 isoform P20067-2): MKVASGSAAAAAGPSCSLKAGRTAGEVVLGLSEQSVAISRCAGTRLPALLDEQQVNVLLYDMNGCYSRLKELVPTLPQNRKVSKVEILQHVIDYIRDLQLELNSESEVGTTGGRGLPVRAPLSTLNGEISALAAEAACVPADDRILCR
structure (smiles),measurement,setting,value
"CCC(=O)N(CCC(c1ccc2c(c1)OCO2)c1ccccc1OC)Cc1ccccc1 (centres unmarked) [AGX51, N-(3-(benzo[d][1,3]dioxol-5-yl)-3-(2-methoxyphenyl)propyl)-N-benzylpropionamide]",effect on Id3 secondary structure (CD),[1],small but reproducible effect
same,Cyclin D1 levels,[2],reduction in Cyclin D1 levels
same,ID1 mRNA levels,[3],increase in ID1 mRNA levels
same,clinical chemistry parameters and hematology,[4],within normal limits
same,gross necropsy and histopathological evaluation of all major organs,[4],No abnormal findings
same,mortality or morbidity,[4],no mortality or morbidity was observed
same,weight loss,[4],no significant weight loss
same,HUVEC migration after scratch,[5],significantly impaired HUVEC migration
same,half-life,"[6]; male, BALB/c, mouse, serum, ip",~180 min
same,mean maximum serum concentration,"[6]; i.p. 30 mg/kg in 70% DMSO, 30 mg/kg",1.1 μg/mL and 2.7 μM
same,mean maximum serum concentration,"[6]; i.p. 50 mg/kg in 70% DMSO, 50 mg/kg",1.6 μg/mL and 4 μM
same,mean maximum serum concentration,"[6]; i.p. 100 mg/kg in 70% DMSO, compared with lower doses",not increased further
same,area of CNV,"[7]; intravitreal 5 μg on days 1 and 7, day 14, p < 0.05",effective at significantly reducing CNV
same,area of CNV,"[7]; twice-daily i.p. injections ~30 mg/kg (500 μg), 14 days, vs vehicle, p < 0.05",significantly reduced CNV
same,area of CNV,"[7]; two intravitreal injections of 10 μg 1 week apart, day 14, vs vehicle, p < 0.05",significantly suppressed CNV
same,competition with the AGX51 tracer (BRET ratio),[8],able to compete the AGX51 tracer
same,IC50,[9],26.7 µM
same,cell viability (MTT),"[10]; HCT116, 40 μM, 24 hours",reduced cell viability
same,IC50,"[10]; Homo sapiens, HCT-116, 24 h",22.3 µM
same,levels of co-precipitated E47 / ID1,[11],markedly reduced the levels of the co-precipitated proteins
same,cell cycle effect,[12],G0/G1 growth arrest
same,concentration at which a significant decrease in ID1 protein levels was observed,[13],10 µM
same,effect on Id1 secondary structure (CD spectra),[14],significant alteration in the 2° structure of Id1

# Source: article PMC6896334 (Cell reports, 2019)
